Source: ChEMBL document CHEMBL2163252, “Azapeptide analogues of the growth hormone releasing peptide 6 as cluster of differentiation 36 receptor ligands with reduced affinity for the growth hormone secretagogue receptor 1a” (J Med Chem, 2012)
Starred links: 1 amine or outer side, 2 acyl side, 3 side chain; linkers in the order of their positions; H or OH if unused. Non-standard residues stand in square brackets, D forms with d. Residues, ends and D or L forms follow the SMILES beside them. dTrp(2-Me) = Cc1[nH]c2ccccc2c1C[C@@H](N)C(=O)O; azaTyr = O=C(N(Cc1ccc(O)cc1)N[*:1])[*:2]; azaPhe = O=C(N(Cc1ccccc1)N[*:1])[*:2]; X1 = O=C(N(CCc1ccccc1)N[*:1])[*:2]; azaLeu = CC(C)CN(N[*:1])C(=O)[*:2]; azaPro = O=C(N1CCCN1[*:1])[*:2]; Aib = CC(C)(N)C(=O)O; azaGly = NNC(=O)O

Assays:
Platelet glycoprotein 4 = Platelet glycoprotein 4 (Rattus norvegicus, UniProt Q07969); assay: Displacement of photoactivatable [125I]-Tyr-Bpa-Ala-Hexarelin from CD36 in Sprague-Dawley rat cardiac membranes incubated for 60 mins by densitometry; format: cell membranes, Membrane
Chain of Platelet glycoprotein 4 (Q07969 whole entry): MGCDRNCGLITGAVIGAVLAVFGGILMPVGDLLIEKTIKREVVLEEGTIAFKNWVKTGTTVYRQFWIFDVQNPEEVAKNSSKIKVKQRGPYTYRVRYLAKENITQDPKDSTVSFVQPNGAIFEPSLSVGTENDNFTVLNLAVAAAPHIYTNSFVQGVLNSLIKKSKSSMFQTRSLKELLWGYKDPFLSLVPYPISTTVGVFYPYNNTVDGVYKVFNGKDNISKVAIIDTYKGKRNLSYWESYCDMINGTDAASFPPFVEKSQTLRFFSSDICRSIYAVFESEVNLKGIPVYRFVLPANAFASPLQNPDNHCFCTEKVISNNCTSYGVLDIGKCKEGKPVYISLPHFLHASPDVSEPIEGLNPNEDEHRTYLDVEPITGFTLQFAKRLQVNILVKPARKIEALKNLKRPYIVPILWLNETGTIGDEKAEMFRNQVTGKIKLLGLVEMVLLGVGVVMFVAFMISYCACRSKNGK

[1] = molecular target: Growth hormone secretagogue receptor type 1 (Homo sapiens, UniProt Q92847); assay: Displacement of [125I]ghrelin expressed in LLC-PK1 cells incubated for 1 hr by gamma counting method; format: cell-based
Chain of Growth hormone secretagogue receptor type 1 (Q92847 whole entry): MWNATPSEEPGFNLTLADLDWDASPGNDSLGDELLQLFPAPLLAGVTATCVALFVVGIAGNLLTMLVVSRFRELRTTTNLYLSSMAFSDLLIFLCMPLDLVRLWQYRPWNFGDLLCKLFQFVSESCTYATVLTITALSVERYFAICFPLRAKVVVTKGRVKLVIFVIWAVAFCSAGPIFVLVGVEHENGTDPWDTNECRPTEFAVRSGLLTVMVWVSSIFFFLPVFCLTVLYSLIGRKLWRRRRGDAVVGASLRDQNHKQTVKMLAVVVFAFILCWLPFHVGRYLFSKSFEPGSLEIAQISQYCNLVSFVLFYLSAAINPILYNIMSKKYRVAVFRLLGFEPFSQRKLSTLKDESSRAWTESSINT
Procedure, shortened: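 Membranes from LLC-PK1 cells transiently transfected with GHS-R1a (CaPO₄; harvested 24 h later; freeze/thaw lysis, 10000g), 10 μg protein/tube. Incubated with ¹²⁵I-ghrelin (40,000 cpm) and competitor 10⁻¹² to 10⁻⁵ M, 1 h at RT, in Tris/MgCl₂/EDTA/bacitracin buffer pH 7.3. Nonspecific binding set with 10⁻⁵ M competitor. Bound separated by filtration on PEI-soaked GF/C filters, gamma counted.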

[2] = Antiangiogenic effect in […] mouse microvascular choroid explants assessed as choroid sprouting at 10^-7 M after 4 days (reference value: 53%); format: functional

Compound	IC50 (Platelet glycoprotein 4)	IC50 [1]	Activity [2]
C[C@H](NC(=O)NNC(=O)[C@@H](Cc1c[nH]c2ccccc12)NC(=O)[C@@H](N)Cc1cnc[nH]1)C(=O)N[C@H](Cc1ccccc1)C(=O)N[C@@H](CCCCN)C(N)=O (H-H[dW][azaGly]A[dF]K-NH2)	> 10 µM	> 10 µM	
C[C@H](NC(=O)[C@@H](Cc1c[nH]c2ccccc12)NC(=O)[C@@H](N)Cc1cnc[nH]1)C(=O)NN(Cc1ccc(O)cc1)C(=O)N[C@H](Cc1ccccc1)C(=O)N[C@@H](CCCCN)C(N)=O (H-H[dW]A[azaTyr][dF]K-NH2)			17%
C[C@H](NC(=O)[C@@H](Cc1c[nH]c2ccccc12)NC(=O)[C@@H](N)Cc1c[nH]cn1)C(=O)N[C@@H](Cc1c[nH]c2ccccc12)C(=O)N[C@H](Cc1ccccc1)C(=O)N[C@@H](CCCCN)C(N)=O (H-H[dW]AW[dF]K-NH2)	1.82 µM		
C[C@H](NC(=O)[C@@H](Cc1c[nH]c2ccccc12)NC(=O)[C@@H](N)Cc1cnc[nH]1)C(=O)N[C@@H](Cc1c[nH]c2ccccc12)C(=O)N1CCCN1C(=O)N[C@@H](CCCCN)C(N)=O (H-H[dW]AW[azaPro]K-NH2)	> 10 µM	> 10 µM	
CC(C)CN(NC(=O)[C@@H](Cc1c[nH]c2ccccc12)NC(=O)[C@@H](N)Cc1cnc[nH]1)C(=O)N[C@@H](Cc1c[nH]c2ccccc12)C(N)=O	> 10 µM	85.6 µM	
NCCCC[C@H](NC(=O)[C@@H](Cc1ccccc1)NC(=O)[C@H](Cc1c[nH]c2ccccc12)NC(=O)N1CCCN1C(=O)[C@@H](Cc1c[nH]c2ccccc12)NC(=O)[C@@H](N)Cc1cnc[nH]1)C(N)=O (H-H[dW][azaPro]W[dF]K-NH2)	9.81 µM	> 10 µM	
CC(C)CN(NC(=O)[C@@H](Cc1c[nH]c2ccccc12)NC(=O)[C@@H](N)Cc1cnc[nH]1)C(=O)N[C@@H](Cc1c[nH]c2ccccc12)C(=O)N[C@H](Cc1ccccc1)C(N)=O	9.01 µM	4.55 µM	
NCCCC[C@H](NC(=O)[C@@H](Cc1ccccc1)NC(=O)[C@@H]1CCCN1C(=O)NNC(=O)[C@@H](Cc1c[nH]c2ccccc12)NC(=O)[C@@H](N)Cc1cnc[nH]1)C(N)=O	> 10 µM	> 10 µM	
C[C@@H](NC(=O)[C@H](Cc1c[nH]c2ccccc12)NC(=O)NNC(=O)[C@@H](Cc1c[nH]c2ccccc12)NC(=O)[C@@H](N)Cc1cnc[nH]1)C(=O)N[C@@H](CCCCN)C(N)=O (H-H[dW][azaGly]W[dA]K-NH2)	> 10 µM	> 10 µM	
Cc1[nH]c2ccccc2c1C[C@@H](NC(=O)[C@@H](Cc1c(C)[nH]c2ccccc12)NC(=O)C(C)(C)N)C(N)=O (H-[Aib]-[dTrp(2-Me)]-[dTrp(2-Me)]-NH2)	> 10 µM	0.0629 µM	
C[C@H](NC(=O)[C@@H](Cc1ccccc1)NC(=O)[C@H](Cc1c[nH]c2ccccc12)NC(=O)NNC(=O)[C@@H](Cc1c[nH]c2ccccc12)NC(=O)[C@@H](N)Cc1cnc[nH]1)C(N)=O (H-H[dW][azaGly]W[dF]A-NH2)	> 10 µM		
C[C@H](NC(=O)N(Cc1ccccc1)NC(=O)[C@@H](N)Cc1cnc[nH]1)C(=O)N[C@@H](Cc1c[nH]c2ccccc12)C(=O)N[C@H](C)C(=O)N[C@@H](CCCCN)C(N)=O (H-H[azaPhe]AW[dA]K-NH2)	> 10 µM	> 10 µM	
CC(C)CN(NC(=O)[C@@H](Cc1c[nH]c2ccccc12)NC(=O)[C@@H](C)N)C(=O)N[C@@H](Cc1c[nH]c2ccccc12)C(=O)N[C@H](Cc1ccccc1)C(=O)N[C@@H](CCCCN)C(N)=O	13.3 µM		
C[C@H](NC(=O)N(Cc1ccccc1)NC(=O)C(N)Cc1cnc[nH]1)C(=O)N[C@@H](Cc1c[nH]c2ccccc12)C(=O)N[C@H](Cc1ccccc1)C(=O)N[C@@H](CCCCN)C(N)=O (some centres undefined)	72.4 µM	16.1 µM	
C[C@H](NC(=O)[C@@H](Cc1c[nH]c2ccccc12)NC(=O)[C@@H](N)Cc1cnc[nH]1)C(=O)N1CCCN1C(=O)N[C@H](Cc1ccccc1)C(=O)N[C@@H](CCCCN)C(N)=O (H-H[dW]A[azaPro][dF]K-NH2)	> 10 µM	> 10 µM	
C[C@H](NC(=O)N1CCCN1C(=O)[C@@H](N)Cc1cnc[nH]1)C(=O)N[C@@H](Cc1c[nH]c2ccccc12)C(=O)N[C@H](Cc1ccccc1)C(=O)N[C@@H](CCCCN)C(N)=O	> 10 µM	> 10 µM	
C[C@H](NC(=O)[C@@H](Cc1c[nH]c2ccccc12)NC(=O)[C@@H](N)Cc1cnc[nH]1)C(=O)NN(Cc1ccccc1)C(=O)N[C@H](C)C(=O)N[C@@H](CCCCN)C(N)=O (H-H[dW]A[azaPhe][dA]K-NH2)	> 10 µM	> 10 µM	
C[C@H](NC(=O)[C@@H](Cc1c[nH]c2ccccc12)NC(=O)[C@@H](N)Cc1cnc[nH]1)C(=O)NN(CCc1ccccc1)C(=O)N[C@H](Cc1ccccc1)C(=O)N[C@@H](CCCCN)C(N)=O (H-H[dW]A[X1][dF]K-NH2)	> 10 µM		
CC(C)CN(NC(=O)[C@@H](Cc1c[nH]c2ccccc12)NC(=O)[C@@H](N)Cc1cnc[nH]1)C(=O)N[C@@H](C)C(=O)N[C@H](Cc1ccccc1)C(=O)N[C@@H](CCCCN)C(N)=O (H-H[dW][azaLeu]A[dF]K-NH2)	25.9 µM	> 10 µM	

Compound	IC50 (Platelet glycoprotein 4)	IC50 [1]	Activity [2]
CC(C)CN(NC(=O)[C@@H](Cc1c[nH]c2ccccc12)NC(=O)[C@H](C)N)C(=O)N[C@@H](Cc1c[nH]c2ccccc12)C(=O)N[C@H](Cc1ccccc1)C(=O)N[C@@H](CCCCN)C(N)=O	6.66 µM		
C[C@@H](NC(=O)[C@@H](N)Cc1cnc[nH]1)C(=O)NNC(=O)N[C@@H](Cc1c[nH]c2ccccc12)C(=O)N[C@H](Cc1ccccc1)C(=O)N[C@@H](CCCCN)C(N)=O (H-H[dA][azaGly]W[dF]K-NH2)	> 10 µM	> 10 µM	
CC(C)CN(NC(=O)[C@@H](Cc1c[nH]c2ccccc12)NC(=O)[C@@H](N)Cc1cnc[nH]1)C(=O)N[C@@H](Cc1c[nH]c2ccccc12)C(=O)N[C@H](C)C(=O)N[C@@H](CCCCN)C(N)=O (H-H[dW][azaLeu]W[dA]K-NH2)	9.48 µM	> 10 µM	
C[C@H](N)C(=O)NN(Cc1ccc(O)cc1)C(=O)N[C@@H](C)C(=O)N[C@@H](Cc1c[nH]c2ccccc12)C(=O)N[C@H](Cc1ccccc1)C(=O)N[C@@H](CCCCN)C(N)=O (H-A[azaTyr]AW[dF]K-NH2)	36.9 µM	> 10 µM	
CC(C)CN(NC(=O)[C@@H](C)NC(=O)[C@@H](N)Cc1cnc[nH]1)C(=O)N[C@@H](Cc1c[nH]c2ccccc12)C(=O)N[C@H](Cc1ccccc1)C(=O)N[C@@H](CCCCN)C(N)=O (H-H[dA][azaLeu]W[dF]K-NH2)	> 10 µM	> 10 µM	
CC(C)CN(NC(=O)[C@@H](Cc1c[nH]c2ccccc12)NC(=O)[C@@H]1CCCN1)C(=O)N[C@@H](Cc1c[nH]c2ccccc12)C(=O)N[C@H](Cc1ccccc1)C(=O)N[C@@H](CCCCN)C(N)=O	7.97 µM	1.17 µM	
C[C@H](NC(=O)[C@@H](Cc1ccccc1)NC(=O)[C@H](Cc1c[nH]c2ccccc12)NC(=O)[C@H](C)NC(=O)N(Cc1ccc(O)cc1)NC(=O)[C@@H](N)Cc1cnc[nH]1)C(N)=O (H-H[azaTyr]AW[dF]A-NH2)	> 10 µM	> 10 µM	
CC(C)CN(NC(=O)[C@H](C)NC(=O)[C@@H](Cc1c[nH]c2ccccc12)NC(=O)[C@@H](N)Cc1cnc[nH]1)C(=O)N[C@H](Cc1ccccc1)C(=O)N[C@@H](CCCCN)C(N)=O (H-H[dW]A[azaLeu][dF]K-NH2)	> 10 µM		
CC(C)CN(NC(=O)[C@@H](Cc1c[nH]c2ccccc12)NC(=O)CN)C(=O)N[C@@H](Cc1c[nH]c2ccccc12)C(=O)N[C@H](Cc1ccccc1)C(=O)N[C@@H](CCCCN)C(N)=O	10.5 µM	5.41 µM	
C[C@H](NC(=O)[C@@H](Cc1ccccc1)NC(=O)[C@H](Cc1c[nH]c2ccccc12)NC(=O)[C@H](C)NC(=O)N(Cc1ccccc1)NC(=O)[C@@H](N)Cc1cnc[nH]1)C(N)=O (H-H[azaPhe]AW[dF]A-NH2)	> 10 µM		
Cc1[nH]c2ccccc2c1C[C@@H](NC(=O)[C@@H](N)Cc1cnc[nH]1)C(=O)N[C@@H](C)C(=O)N[C@@H](Cc1c[nH]c2ccccc12)C(=O)N[C@H](Cc1ccccc1)C(=O)N[C@@H](CCCCN)C(N)=O [EXAMORELIN] (H-H[dTrp(2-Me)]AW[dF]K-NH2)		0.0159 µM	
C[C@H](NC(=O)N(Cc1cccc2ccccc12)NC(=O)C(N)Cc1cnc[nH]1)C(=O)N[C@@H](Cc1c[nH]c2ccccc12)C(=O)N[C@H](Cc1ccccc1)C(=O)N[C@@H](CCCCN)C(N)=O (some centres undefined)	> 10 µM		
C[C@H](NC(=O)[C@H](C)NC(=O)N(Cc1ccccc1)NC(=O)C(N)Cc1cnc[nH]1)C(=O)N[C@H](Cc1ccccc1)C(=O)N[C@@H](CCCCN)C(N)=O (some centres undefined)	> 10 µM	> 10 µM	
C[C@H](NC(=O)N(Cc1ccc(O)cc1)NC(=O)[C@@H](N)Cc1cnc[nH]1)C(=O)N[C@@H](Cc1c[nH]c2ccccc12)C(=O)N[C@H](C)C(=O)N[C@@H](CCCCN)C(N)=O (H-H[azaTyr]AW[dA]K-NH2)	> 10 µM	> 10 µM	
C[C@H](NC(=O)[C@@H](C)NC(=O)[C@@H](N)Cc1cnc[nH]1)C(=O)NN(Cc1ccccc1)C(=O)N[C@H](Cc1ccccc1)C(=O)N[C@@H](CCCCN)C(N)=O (H-H[dA]A[azaPhe][dF]K-NH2)	> 10 µM	> 10 µM	
CCC(=O)N[C@H](Cc1c[nH]c2ccccc12)C(=O)NN(CC(C)C)C(=O)N[C@@H](Cc1c[nH]c2ccccc12)C(=O)N[C@H](Cc1ccccc1)C(=O)N[C@@H](CCCCN)C(N)=O	> 10 µM	3.86 µM	
C[C@H](NC(=O)[C@H](C)NC(=O)N(Cc1ccc(O)cc1)NC(=O)C(N)Cc1cnc[nH]1)C(=O)N[C@H](Cc1ccccc1)C(=O)N[C@@H](CCCCN)C(N)=O (some centres undefined)	> 10 µM	> 10 µM	
C[C@H](NC(=O)[C@@H](Cc1ccccc1)NC(=O)N(Cc1ccccc1)NC(=O)[C@H](C)NC(=O)[C@@H](Cc1c[nH]c2ccccc12)NC(=O)[C@@H](N)Cc1cnc[nH]1)C(N)=O (H-H[dW]A[azaPhe][dF]A-NH2)	> 10 µM	> 10 µM	
